From ChEMBL document CHEMBL1132334, “Discovery of 1,6-naphthyridines as a novel class of potent and selective human cytomegalovirus inhibitors” (J Med Chem, 1999) come the findings set out here.

One may read the CC50 as the concentration that lowers cell viability or growth by half. By IC50 is commonly meant the midpoint of a concentration-inhibition curve. Higher therefore signals a need for much substance.

Values after ≈ are worked out from the molar mass of the structure shown.

Assay [1] has as its system Hs68. In words: Cytotoxicity in the human fibroblast Hs 68 cell line. It counts as functional. In outline:
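Hs68 fibroblasts plated at 1000 cells/well and incubated overnight. Medium then replaced with compound, six serial 2-fold dilutions (3.2-100 µg/mL) in triplicate, for 72 h. Proliferation read by [³H]thymidine uptake with scintillation counting and expressed as percent of untreated control; CC50 is the concentration giving 50% inhibition.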

The test system of assay [2] is Human betaherpesvirus 5. As to the kind of experiment: Anti-HCMV activity in the human fibroblast Hs 68 cell line. The following applies: Human betaherpesvirus 5, Hs68. In kind it is functional, organism-based. In short, it runs like this: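 Hs68 human fibroblasts infected with HCMV strain AD169 at MOI 0.001, with or without compound, incubated 7 days. Plaques then counted under the microscope. Mean of duplicate values, experiments done at least twice.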

Assay [3] relates to Hs68. In words: Cytotoxicity in the Hs 68 cell line. It counts as functional. The following applies: Homo sapiens.

In assay [1], `CC(C)Oc1ccccc1CNC(=O)c1ccc2cncc(Cl)c2n1` showed a CC50 of 6 µg/mL (≈ 16.9 µM). In assay [2], this compound showed an IC50 of 0.03 µg/mL (≈ 0.0843 µM).

As to `COc1cccc(CNC(=O)c2ccc3cnccc3n2)c1`, in assay [3], it took 100 µg/mL (≈ 341 µM) to reach half-maximal cytotoxicity (CC50). In assay [2], this compound gave an IC50 of 2.1 µg/mL (≈ 7.16 µM).

In assay [3], `COc1ccc(CNC(=O)c2ccc3cnccc3n2)cc1` displayed a CC50 of 50 µg/mL (≈ 170 µM). For the same compound, the IC50 in assay [2] is > 50 µg/mL.

`O=C(NCc1ccccc1)c1ccc2cnccc2n1`: the CC50 in assay [1] turned out to be 71 µg/mL (≈ 270 µM). Moreover, the 50% inhibitory concentration (IC50) in assay [2] amounted to 1 µg/mL (≈ 3.8 µM).

In turn, `CC(C)Oc1ccccc1CNC(=O)c1ccc2cncc(Br)c2n1` registered a CC50 in assay [1] of 9 µg/mL (≈ 22.5 µM). The midpoint of inhibition in assay [2], the IC50, lay at 0.15 µg/mL (≈ 0.375 µM).

Turning to `CC(C)Oc1cccc(CNC(=O)c2ccc3cnccc3n2)c1`, the CC50 in assay [1] was 8.4 µg/mL (≈ 26.1 µM). In assay [2], this compound displayed an IC50 of 3.6 µg/mL (≈ 11.2 µM).

In assay [1], `O=C(NCc1ccc(Br)cc1)c1ccc2cnccc2n1` returned a cytotoxic concentration (CC50) of 10 µg/mL (≈ 29.2 µM). In assay [2], the IC50 was > 10 µg/mL.

`O=C(Nc1ccccc1)c1ccc2cnccc2n1`: the CC50 in assay [3] worked out at 50 µg/mL (≈ 201 µM). Besides, in assay [2], the IC50 came to 50 µg/mL (≈ 201 µM).

With `CC[C@@H](C)Oc1ccccc1CNC(=O)c1ccc2cnccc2n1`, the cytotoxic concentration (CC50) in assay [1] is 0.1 µg/mL (≈ 0.298 µM). Moreover, in assay [2], half-maximal inhibition (IC50) required 0.003 µg/mL (≈ 0.00894 µM).

Turning to `CC(C)(C)Oc1ccccc1CNC(=O)c1ccc2cnccc2n1`, the CC50 in assay [1] was 4.4 µg/mL (≈ 13.1 µM). Moreover, the concentration for half-maximal inhibition (IC50) in assay [2] was 0.04 µg/mL (≈ 0.119 µM).

In turn, `O=C(NCc1ccccc1Br)c1ccc2cnccc2n1` showed a CC50 in assay [1] of 100 µg/mL (≈ 292 µM). In assay [2], this compound displayed a concentration for half-maximal inhibition (IC50) of 0.7 µg/mL (≈ 2.05 µM).

Consider `CC[C@H](C)Oc1ccccc1CNC(=O)c1ccc2cnccc2n1`, for which the 50% cytotoxic concentration (CC50) in assay [1] came out at 3.1 µg/mL (≈ 9.24 µM). Also, the IC50 in assay [2] turned out to be 0.03 µg/mL (≈ 0.0894 µM).

For `C=Cc1cncc2ccc(C(=O)NCc3ccccc3OC(C)C)nc12`, in assay [1], the CC50 worked out at 17 µg/mL (≈ 48.9 µM). This compound also gave an IC50 in assay [2] of 0.003 µg/mL (≈ 0.00864 µM).

`O=C(NCCc1ccccc1)c1ccc2cnccc2n1` returned a CC50 in assay [1] of 5 µg/mL (≈ 18 µM). This compound displayed an IC50 in assay [2] of 0.78 µg/mL (≈ 2.81 µM).

In assay [1], `O=C(NCc1cccc(Br)c1)c1ccc2cnccc2n1` gave a CC50 of 50 µg/mL (≈ 146 µM). This compound registered an IC50 in assay [2] of 2.2 µg/mL (≈ 6.43 µM).

Compound `COc1ccccc1CCNC(=O)c1ccc2cnccc2n1` displayed a CC50 in assay [3] of 17 µg/mL (≈ 55.3 µM). In assay [2], the midpoint of inhibition, the IC50, lay at 6 µg/mL (≈ 19.5 µM).

Turning to `Cc1cncc2ccc(C(=O)NCc3ccccc3OC(C)C)nc12`, the midpoint of cytotoxicity in assay [1], the CC50, lay at 3 µg/mL (≈ 8.94 µM). Moreover, it took 0.0004 µg/mL (≈ 0.00119 µM) to reach half-maximal inhibition in assay [2] (IC50).

For `CC(C)Oc1ccccc1CNC(=O)c1ccc2cnccc2n1`, in assay [1], the midpoint of cytotoxicity, the CC50, lay at 2.5 µg/mL (≈ 7.78 µM). For the same compound, it took 0.005 µg/mL (≈ 0.0156 µM) to reach half-maximal inhibition in assay [2] (IC50).

In assay [1], `COc1ccccc1CNC(=O)c1cc(C)c2cnccc2n1` displayed a CC50 of 8 µg/mL (≈ 26 µM). In assay [2], this compound gave a half-maximal inhibitory concentration (IC50) of 11 µg/mL (≈ 35.8 µM).

`Nc1nc2c(ncn2COC(CO)CO)c(=O)[nH]1` [GANCICLOVIR]: the 50% cytotoxic concentration (CC50) in assay [3] worked out at 12.5 µg/mL (≈ 49 µM). For the same compound, in assay [2], the IC50 stood at 0.3 µg/mL (≈ 1.18 µM).
